The text below walks through data of paper PMC3747510 (Scientific Reports, 2013).

Where a chain is given by its changes, count along the chain named.

The target in test [1] is T1, S. pneumoniae LeuRS (SpLeuRS) (Streptococcus pneumoniae serotype 4, UniProt Q97SS0).
T1 sequence (Q97SS0 1-833): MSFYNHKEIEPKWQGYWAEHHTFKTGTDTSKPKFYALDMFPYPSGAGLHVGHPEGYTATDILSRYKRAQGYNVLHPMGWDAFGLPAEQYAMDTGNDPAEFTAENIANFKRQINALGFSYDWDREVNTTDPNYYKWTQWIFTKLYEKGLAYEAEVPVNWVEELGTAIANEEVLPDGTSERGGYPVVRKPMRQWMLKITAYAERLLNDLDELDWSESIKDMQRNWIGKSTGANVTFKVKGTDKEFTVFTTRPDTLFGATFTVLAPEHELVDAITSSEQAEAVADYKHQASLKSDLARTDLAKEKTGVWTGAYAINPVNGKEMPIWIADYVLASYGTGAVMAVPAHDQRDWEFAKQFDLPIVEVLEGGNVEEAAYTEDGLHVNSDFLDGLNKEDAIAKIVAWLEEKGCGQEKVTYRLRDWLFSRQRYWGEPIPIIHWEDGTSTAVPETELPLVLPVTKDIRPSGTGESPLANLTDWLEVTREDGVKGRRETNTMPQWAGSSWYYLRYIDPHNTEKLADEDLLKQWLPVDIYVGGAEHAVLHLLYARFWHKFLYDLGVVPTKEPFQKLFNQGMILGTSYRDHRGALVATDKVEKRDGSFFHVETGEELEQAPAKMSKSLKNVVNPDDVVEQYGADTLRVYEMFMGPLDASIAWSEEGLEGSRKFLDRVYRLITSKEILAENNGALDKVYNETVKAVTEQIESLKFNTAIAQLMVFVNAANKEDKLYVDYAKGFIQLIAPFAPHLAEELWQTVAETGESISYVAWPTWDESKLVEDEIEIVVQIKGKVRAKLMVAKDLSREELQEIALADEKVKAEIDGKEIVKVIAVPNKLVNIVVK
Put plainly: Aminoacylation inhibition. The format is biochemical. In a few lines:
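Aminoacylation at 37°C with [3H]leucine, started with 4 mM ATP, in Tris-HCl pH 7.5 buffer. Each LeuRS was used at equal activity, i.e. forming 10 pmol Leu-tRNALeu in 5 min. At least six test-compound concentrations were tested. IC50 was taken from a fitted dose-response curve, as the mean of at least two independent experiments.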

Test [2] relates to HEK 293. As to the kind of experiment: Cell proliferation assay. The format is cell-based. The following applies: Homo sapiens, HEK293, read-out: IC50, Human cell lines, HEK 293. In a few lines: (§1)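 Cells in DMEM/10% FBS, 37°C, 5% CO2. Seeded from 1 × 10^5 cells/mL and allowed to adhere overnight. Test compound added at 2.5–100 μg/mL (0.5% DMSO final), five wells per concentration. Incubated 0, 24, 48 or 72 h, then 4 h with MTS/PMS (20:1), and A492 read. DMSO and medium-only controls. IC50 by nonlinear regression against log concentration.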

The subject of test [3] is A549. As to the kind of experiment: Cell proliferation assay. The class given is cell-based. The following applies: Homo sapiens, A549, read-out: IC50, Human cell lines, A549. The method, boiled down:
as §1

The target in test [4] is T2, SpLeuRS Y332D (Streptococcus pneumoniae serotype 4, UniProt Q97SS0, Y332D).
T2 sequence (Q97SS0 1-833 Y332D): T1 sequence (Q97SS0 1-833) with Y332D
As to the kind of experiment: Aminoacylation by SpLeuRS Y332D mutant. The format is biochemical. The following applies: 50 μM ZCL039. In a few lines: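 Aminoacylation at 37°C, started with 4 mM ATP. Point mutants were made by site-directed mutagenesis. The MmLinker chimera has CP1 Lys226–Thr411 replaced by a nonapeptide. Means of three independent experiments.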

On to `OB1OCc2ccc(C(O)c3ccccc3)cc21` (stereo not shown) [ZCL039, [6-(1-phenyl-1-hydroxylmethyl)]-1,3-dihydro-1-hydroxy-2,1-benzoxaborole], for which the IC50 in test [1] was 1.72 ± 0.05 µM; in test [2], over 200 µM; in test [3], over 200 µM. Besides, the “Effect on synthetic activity of Y332D mutant” value in test [4] is listed as “did not affect”.

As a reminder, the IC50 is the concentration that gives 50% inhibition.
